Measured values from different studies.
Compare with care: the assays were run in different laboratories.
Target: Tau-tubulin kinase 1 (TTBK1, Homo sapiens, UniProt Q5TCY1)
Observed: enzyme activity
Mode: inhibitor

With `COc1cc(Nc2cnc(C#N)c(O[C@H](C)CN(C)C)n2)ncc1-c1cnn(C)c1` the remaining activity was 98% (radiometric; 1 µM).
For `Cc1ccc(C(=O)NCc2ccsc2)cc1C#Cc1cn(C(C)C)c2ncnc(N)c12`, the activity vs control was 104% (1 µM).
For `COc1cc(Cl)c(C(=O)N[C@@H](CN[C@H]2CC[C@@H](N)CC2)Cc2ccc(C#N)cc2)cc1-c1ccc(CN[C@H](C)c2ccc(C)cc2)o1`, the remaining activity was 99% (1 µM).
`CN1CC(Oc2cnc(C#N)cc2-c2ccn3nc(NC(=O)C4CC4)cc3c2)C1` has an inhibition of 1% (1 µM).
`O=C(Nc1cnn(-c2csc(C(=O)NC3COC3)c2)c1)Nc1c(F)cccc1Cl` has a remaining activity of 82.3% (5 µM).
For `COc1cc(/C=C/C(=O)CC(=O)/C=C/c2ccc(O)c(OC)c2)ccc1O`, the activity vs control was 102% (1 µM).
`Cc1sc(C(=O)NC2COC2)cc1-n1cc(NC(=O)Nc2c(F)cccc2Cl)cn1` has a remaining activity of 113% (10 µM).
`CC(C)(O)[C@H]1CC[C@H](Nc2ccc3ncc(-c4cccc(C(F)(F)F)c4)n3n2)CC1` has a remaining activity of 95.8% (1 µM).
